These results are taken from ChEMBL document CHEMBL1122233, “Antihypertensive 9-substituted 1-oxa-4,9-diazaspiro[5.5]undecan-3-ones” (J Med Chem, 1983).

For experiment [1], the system named is Rattus norvegicus. The experiment can be described thus: Percentage fall in systolic blood pressure after 4 hr at 0.31 mg/kg given perorally. In kind it is functional, Artery. Particulars: route oral. The gist of the method: (§1)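 Male Okamoto-Aoki spontaneously hypertensive rats, trained, in groups of four matched for mean systolic pressure; five treated groups and one vehicle control run concurrently. Oral dosing in water (solution or suspension, 0.1 mL/10 g) on two consecutive mornings. On day 2, rats were restrained at 30.0 ± 1.0 °C and tail-cuff systolic pressure recorded at 1–4 h; percent fall versus control, 1-tail t test, p ≤ 0.05.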

In experiment [2] the test system is Rattus norvegicus. Description: Percentage fall in systolic blood pressure after 2 hr at 1.25 mg/kg given perorally. The settings on record: route oral. It is filed as functional, Artery. The gist of the method: as §1
Experiment [3] concerns Rattus norvegicus. Description: Percentage fall in systolic blood pressure after 2 hr at 0.31 mg/kg given perorally. In kind it is functional, Artery. Particulars: route oral. The gist of the method:
as §1

For experiment [4], the system named is Rattus norvegicus. The experiment can be described thus: Percentage fall in systolic blood pressure after 1 hr at 1.25 mg/kg given perorally. Particulars: route oral. It is filed as functional, Artery. In short, it runs like this: as §1
The subject of experiment [5] is Rattus norvegicus. Description: Percentage fall in systolic blood pressure after 1 hr at 0.31 mg/kg given perorally. It is filed as functional, Artery. The settings on record: route oral. In short, it runs like this: as §1
The subject of experiment [6] is Rattus norvegicus. Description: Percentage fall in systolic blood pressure after 3 hr at 1.25 mg/kg given perorally. In kind it is functional, Artery. Particulars: route oral. In short, it runs like this: as §1
Experiment [7] concerns Rattus norvegicus. Description: Percentage fall in systolic blood pressure after 3 hr at 0.31 mg/kg given perorally. It is filed as functional, Artery. The settings on record: route oral. The gist of the method:
as §1

The test system of experiment [8] is Rattus norvegicus. The experiment can be described thus: Percentage fall in systolic blood pressure after 4 hr at 1.25 mg/kg given perorally. In kind it is functional, Artery. The settings on record: route oral. The gist of the method: as §1
Experiment [9] relates to Rattus norvegicus. The experiment can be described thus: Percentage fall in systolic blood pressure after 4 hours at 50 mg/kg given perorally. In kind it is functional, organism-based. Details: dose 50 mg/kg. The settings on record: Artery. In short, it runs like this:
(§2)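 Male Okamoto-Aoki SHR, four per group, with a concurrent vehicle control group. Oral dosing in water (0.1 mL/10 g) on two consecutive mornings. After the day-2 dose, rats were restrained in a 30 °C chamber. Tail-cuff systolic pressure was taken at 1-4 h from four traces per rat. Result is % decrease versus control mean, by 1-tailed t test, p ≤ 0.05.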

Experiment [10] relates to Rattus norvegicus. Description: Percentage fall in systolic blood pressure after 1 hr at 50 mg/kg given perorally. It is filed as functional, organism-based. Set-up: dose 50 mg/kg. Particulars: Artery. In short, it runs like this: as §1
Experiment [11] relates to Rattus norvegicus. The experiment can be described thus: Percentage fall in systolic blood pressure after 3 hours at 50 mg/kg given perorally. Particulars: Artery. It is filed as functional, organism-based. Set-up: dose 50 mg/kg. The gist of the method:
as §2

Experiment [12] relates to Rattus norvegicus. The experiment can be described thus: Percentage fall in systolic blood pressure after 2 hours at 50 mg/kg given perorally. It is filed as functional, Artery. Particulars: route oral. In short, it runs like this:
as §1

For the molecule `COc1cc2nc(N3CCN(C(=O)c4ccco4)CC3)nc(N)c2cc1OC` [PRAZOSIN], the “Decrease in SBP” value with Rattus norvegicus [1] was found to be 26%; in the experiment on Rattus norvegicus [2], 46%; in the experiment on Rattus norvegicus [3], 31%; in the experiment on Rattus norvegicus [4], 26%; in the experiment with Rattus norvegicus [5], 19%; with Rattus norvegicus [6] it was 36%. For the same molecule, the “Decrease in SBP” value is reported as 21% in the experiment on Rattus norvegicus [7] and 31% in the experiment with Rattus norvegicus [8].

On to `O=C1COC2(CCN(CC(O)COc3ccccc3)CC2)CN1` (configuration not stated), for which the “Decrease in SBP” value is “Not significant” with Rattus norvegicus [9], “Not significant” in the experiment on Rattus norvegicus [10], “Not significant” with Rattus norvegicus [11] and 18% with Rattus norvegicus [12].
